In ChEMBL document CHEMBL1141410, “Eremophilane-type sesquiterpene derivatives from the roots of Ligularia lapathifolia” (J Nat Prod, 2007):
pIC50: −log10 of the molar value.

system: not listed separately; assay: Cytotoxicity against human MGC803 cells after 48 hrs by MTT colorimetric assay; type: cell-based; settings: MGC-803, 48 h
Method in brief: (§1)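 Cells maintained in RPMI-1640 with 10% heat-inactivated FBS, penicillin and streptomycin at 37 °C, 5% CO2; exponentially growing cells seeded at 1 × 10^5 cells/mL, treated after 24 h at 0.1–100 or 0.15–150 mg/L, six replicate wells per point. After 48 h, MTT added for 4 h at 37 °C, then 10% SDS–0.01 M HCl overnight; A570 read, cytotoxicity % versus untreated cells.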

Structure (SMILES) | pIC50
CC1=C2[C@@H]3OC(=O)C4=CCC[C@H](C[C@]2(O)OC1=O)[C@@]43C | < 4.00
CCO[C@]12C[C@H]3CCC=C4C(=O)O[C@@H](C1=C(C)C(=O)O2)[C@]43C | 4.27
C/C=C(/C)C(=O)OC1CC[C@@H]2CC(=O)C(C(C)C(=O)OC)=C[C@]2(C)C1C(=O)OC (stereo not given in full) | < 4.00
CO[C@]12C[C@H]3CCC=C4C(=O)O[C@@H](C1=C(C)C(=O)O2)[C@]43C | < 4.00
COC(=O)C1=CCC[C@@H]2CC(C(C)=O)=C[C@]12C | 4.45

system: HepG2; assay: Cytotoxicity against human HEPG2 cells after 48 hrs by MTT colorimetric assay; type: cell-based; settings: HepG2, 48 h; method in brief: as §1

Structure (SMILES) | pIC50
CC1=C2[C@@H]3OC(=O)C4=CCC[C@H](C[C@]2(O)OC1=O)[C@@]43C | < 4.00
CCO[C@]12C[C@H]3CCC=C4C(=O)O[C@@H](C1=C(C)C(=O)O2)[C@]43C | 4.39
C/C=C(/C)C(=O)OC1CC[C@@H]2CC(=O)C(C(C)C(=O)OC)=C[C@]2(C)C1C(=O)OC (stereo not given in full) | < 4.00
CO[C@]12C[C@H]3CCC=C4C(=O)O[C@@H](C1=C(C)C(=O)O2)[C@]43C | 4.90
COC(=O)C1=CCC[C@@H]2CC(C(C)=O)=C[C@]12C | 4.33

system: CCRF S-180; assay: Cytotoxicity against mouse S180 cells after 48 hrs by MTT colorimetric assay; type: cell-based; settings: CCRF S-180, 48 h; method in brief: as §1

Structure (SMILES) | pIC50
CC1=C2[C@@H]3OC(=O)C4=CCC[C@H](C[C@]2(O)OC1=O)[C@@]43C | < 4.00
CCO[C@]12C[C@H]3CCC=C4C(=O)O[C@@H](C1=C(C)C(=O)O2)[C@]43C | 4.44
C/C=C(/C)C(=O)OC1CC[C@@H]2CC(=O)C(C(C)C(=O)OC)=C[C@]2(C)C1C(=O)OC (stereo not given in full) | < 4.00
CO[C@]12C[C@H]3CCC=C4C(=O)O[C@@H](C1=C(C)C(=O)O2)[C@]43C | 4.14
COC(=O)C1=CCC[C@@H]2CC(C(C)=O)=C[C@]12C | 4.70
